Among the data in ChEMBL document CHEMBL3877293, “Synthesis and Antineoplastic Evaluation of Novel Unsymmetrical 1,3,4-Oxadiazoles” (J Med Chem, 2016) are IC50 values, retold here.

Assay [1] can be described thus: Antiproliferative activity against human MCF7 cells after 72 hrs by XTT assay. The assay is classed as functional, cell-based. The settings on record: MCF7, 72 h. In a few lines:
(§1)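 Cells plated at 1500–2000 per well by doubling time, treated after 24 h with a concentration series in six triplicate wells, and incubated 72 h without a medium change. XTT reagent was then added for 4 h at 37 °C and absorbance read at 490 nm. IC50 is the concentration halving absorbance versus untreated cells. Experiments run in triplicate.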

The nature of assay [2]: Antiproliferative activity against human HeLa cells after 72 hrs by XTT assay. The class given is functional, cell-based. In a few lines: as §1

A value given as a limit tells only on which side of the number the result lay.

The IC50 is the concentration needed to halve the response being measured. Take `Clc1ccc(-c2nnc(-c3c[nH]c4c3Cc3ccccc3-4)o2)cc1Cl`: the IC50 in assay [1] and in assay [2] was more than 10 µM throughout.

`COc1ccc2c(c1)-c1[nH]c(C)c(-c3nnc(-c4ccccc4)o3)c1C2`: the IC50 in assay [1] and in assay [2] was more than 10 µM each time.

For the molecule `c1ccc(Cc2nnc(-c3c[nH]c4c3Cc3ccccc3-4)o2)cc1`, the IC50 in assay [1] and in assay [2] was more than 10 µM each time.

For `Cc1ccc2c(c1)Cc1c-2[nH]c(C)c1-c1nnc(-c2ccccc2)o1`, the IC50 in assay [1] is more than 10 µM; in assay [2], 5.3 µM.

Turning to `CC(C)(C)c1ccc(-c2nnc(-c3c[nH]c4c3Cc3ccccc3-4)o2)cc1`, the IC50 in assay [1] was determined as 9.5 µM; in assay [2], 3.4 µM.

For `Cc1[nH]c2c(c1-c1nnc(-c3ccccc3)o1)Cc1cc(Br)ccc1-2`, the IC50 in assay [1] was determined as 4.26 µM; in assay [2], 0.51 µM.

For `Clc1cccc(-c2nnc(-c3c[nH]c4c3Cc3ccccc3-4)o2)c1`, the IC50 in assay [1] and in assay [2] was more than 10 µM throughout.

`Cc1ccc(Cc2nnc(-c3c[nH]c4c3Cc3ccccc3-4)o2)cc1`: the results for the IC50 in assay [1] and in assay [2] were 4.25 µM and more than 10 µM, respectively.

`COc1cc(-c2nnc(-c3c[nH]c4c3Cc3ccccc3-4)o2)cc(OC)c1OC`: the IC50 in assay [1] and in assay [2] was more than 10 µM throughout.

On to `c1ccc(-c2nnc(-c3nn(-c4ccccc4)c4c3Cc3ccccc3-4)o2)cc1`, for which the concentration for half-maximal inhibition (IC50) in assay [1] is 7.59 µM; in assay [2] it was more than 10 µM.

Turning to `Cn1nc(-c2nnc(-c3ccccc3)o2)c2c1-c1ccccc1C2`, the half-inhibitory concentration (IC50) in assay [1] and in assay [2] was more than 10 µM in each case.

For the molecule `c1ccc2c(c1)Cc1c(-c3nnc(C4CCCCC4)o3)c[nH]c1-2`, the IC50 in assay [1] and in assay [2] was more than 10 µM in each case.

Regarding `Cc1[nH]c2c(c1-c1nnc(-c3ccccc3)o1)Cc1cc(Cl)ccc1-2`, the IC50 in assay [1] is more than 10 µM; in assay [2], 4.5 µM.

For the molecule `Clc1ccc(Cc2nnc(-c3c[nH]c4c3Cc3ccccc3-4)o2)cc1`, the IC50 in assay [1] and in assay [2] was more than 10 µM in each case.

As for `Clc1ccc(-c2nnc(-c3c[nH]c4c3Cc3ccccc3-4)o2)cc1`, the IC50 in assay [1] and in assay [2] was more than 10 µM in each case.

Consider `Cc1[nH]c2c(c1-c1nnc(-c3ccccc3)o1)Cc1cc(C3CC3)ccc1-2`, for which the half-maximal inhibitory concentration (IC50) in assay [1] was determined as 2.31 µM; in assay [2], 1.58 µM.
